Values after ≈ are worked out from the molar mass of the structure shown.
What was measured:
[1] = system: Mycobacterium tuberculosis; experiment: […]; type: functional, TN587
Method in brief: (§1)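 Strains were grown at 37 °C in 7H9 Middlebrook broth with 10% OADC, 0.05% Tween and 0.2% glycerol. Compounds were dissolved in DMSO and serially diluted 2-fold, then bacteria were added. Plates were incubated 6 days at 37 °C, then 24 h more with Alamar Blue. MIC was the lowest concentration (μg/mL) that prevented the colour change. Run in triplicate.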

[2] = system: Mycobacterium tuberculosis; experiment: […]; type: functional, NHN382; method in brief: as §1

Compound | MIC [1] | MIC [2]
CCc1ccc(C(=O)Nc2cc3nc(C4CCCCC4)[nH]c3cc2N(C)C)cc1 | 0.16 µg/mL (≈ 0.41 µM) | 0.16 µg/mL (≈ 0.41 µM)
CCCCOC(=O)Nc1cc2nc(C3CCCCC3)[nH]c2cc1N(C)C | 0.13 µg/mL (≈ 0.363 µM) | 0.06 µg/mL (≈ 0.167 µM)
NNC(=O)c1ccncc1 [ISONIAZID] | 0.25 µg/mL (≈ 1.82 µM) | 0.25 µg/mL (≈ 1.82 µM)
CCCCOC(=O)Nc1cc2nc(C3CCCCC3)[nH]c2cc1N(CC)CC | 1.25 µg/mL (≈ 3.23 µM) | 1.25 µg/mL (≈ 3.23 µM)

Reference: ChEMBL document CHEMBL3124890, “SAR studies on trisubstituted benzimidazoles as inhibitors of Mtb FtsZ for the development of novel antitubercular agents” (J Med Chem, 2013)
